Where two headings read alike, the source gives them in different places.
Assays:
human DYRK2 = molecular target: T1, human DYRK2 (Homo sapiens, UniProt Q92630); assay: DYRK2 kinase 33P-incorporation into Woodtide peptide; format: biochemical; details: read-out: IC50 DYRK2, Woodtide substrate
T1 sequence (Q92630 1-601): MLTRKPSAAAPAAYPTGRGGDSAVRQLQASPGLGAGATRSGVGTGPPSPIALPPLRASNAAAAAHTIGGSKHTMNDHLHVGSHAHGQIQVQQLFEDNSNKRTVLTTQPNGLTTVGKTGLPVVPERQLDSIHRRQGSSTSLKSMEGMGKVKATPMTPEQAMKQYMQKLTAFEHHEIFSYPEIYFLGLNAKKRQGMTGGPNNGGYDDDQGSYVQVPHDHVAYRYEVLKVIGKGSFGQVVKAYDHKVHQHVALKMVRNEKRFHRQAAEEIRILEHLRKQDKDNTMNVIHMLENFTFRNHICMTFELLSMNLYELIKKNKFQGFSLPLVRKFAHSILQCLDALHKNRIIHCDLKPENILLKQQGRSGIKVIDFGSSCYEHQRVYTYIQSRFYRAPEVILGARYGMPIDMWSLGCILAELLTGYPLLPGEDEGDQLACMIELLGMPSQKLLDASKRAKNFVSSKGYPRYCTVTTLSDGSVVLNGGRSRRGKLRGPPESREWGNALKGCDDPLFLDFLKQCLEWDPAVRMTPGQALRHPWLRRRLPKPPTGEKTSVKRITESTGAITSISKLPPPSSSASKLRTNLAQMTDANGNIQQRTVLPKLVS

human haspin kinase = molecular target: T2, human haspin kinase (Homo sapiens, UniProt Q8TF76); assay: haspin kinase TR-FRET assay; format: biochemical
T2 sequence (Q8TF76 1-798): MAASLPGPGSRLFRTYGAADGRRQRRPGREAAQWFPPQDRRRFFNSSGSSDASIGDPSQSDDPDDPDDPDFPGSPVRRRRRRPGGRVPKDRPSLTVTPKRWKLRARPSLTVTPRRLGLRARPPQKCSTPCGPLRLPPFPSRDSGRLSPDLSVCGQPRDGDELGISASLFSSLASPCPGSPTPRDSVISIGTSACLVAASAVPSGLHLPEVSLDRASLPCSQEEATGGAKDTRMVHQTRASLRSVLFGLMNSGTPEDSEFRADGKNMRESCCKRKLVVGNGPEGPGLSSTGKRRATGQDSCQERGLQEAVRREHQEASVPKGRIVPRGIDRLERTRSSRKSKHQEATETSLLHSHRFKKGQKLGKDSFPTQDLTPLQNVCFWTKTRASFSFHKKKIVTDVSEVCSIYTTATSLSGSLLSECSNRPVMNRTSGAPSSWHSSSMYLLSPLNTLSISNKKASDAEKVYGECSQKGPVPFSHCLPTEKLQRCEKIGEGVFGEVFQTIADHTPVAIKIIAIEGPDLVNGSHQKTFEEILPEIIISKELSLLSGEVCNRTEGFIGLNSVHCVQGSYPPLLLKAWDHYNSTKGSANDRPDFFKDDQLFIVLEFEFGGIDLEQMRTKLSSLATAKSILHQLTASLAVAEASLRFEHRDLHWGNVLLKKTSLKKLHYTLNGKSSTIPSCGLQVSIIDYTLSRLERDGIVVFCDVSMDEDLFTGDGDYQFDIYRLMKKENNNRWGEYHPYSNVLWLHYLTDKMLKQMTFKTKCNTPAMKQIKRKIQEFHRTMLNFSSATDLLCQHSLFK
Summary of the method: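 Human haspin activity measured by TR-FRET at varying test compound concentrations to give IC50, using the HTS format: histone H3 peptide substrate, with phosphorylated product (H3T3ph) detected by a europium-labelled phosphospecific monoclonal antibody. For the selectivity ratio, DYRK2 was assayed by 33P incorporation into Woodtide peptide with human N-terminal GST-fused DYRK2 and γ33P-ATP.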

[1] = read-out: IC50 haspin, TR-FRET assay

| IC50 (human DYRK2) [µM] | selectivity for haspin over DYRK2 (human haspin kinase; ratio of IC50 values) [fold] | IC50 (human haspin kinase; [1]) [nM] | IC50 (human haspin kinase; read-out: haspin IC50) [nM] | Structure (SMILES) |
| --- | --- | --- | --- | --- |
| 9.9 | 180 | 55 | < 60 | COc1ccc2nc3ccc(Cl)cc3c(SCCCN)c2c1 [Compound 33] |
|  |  | 2100 |  | COc1ccc2nc3ccc(OC)cc3c(SCCCN3C(=O)c4ccccc4C3=O)c2c1 [Compound 41] |
